In ChEMBL document CHEMBL4699573, “Design, Synthesis, and Pharmacological Evaluation of Analogues Derived from the PLEV Tetrapeptide as Protein-Protein Interaction Modulators of Voltage-Gated Sodium Channel 1.6” (J Med Chem, 2020):
Active and inactive are the calls of the source. The rule behind the calls is not given here. Residues, ends and D or L forms follow the SMILES beside them. *: point of attachment. Adamantane1carbonyl = O=C(C12CC3CC(CC(C3)C1)C2)*; NH(1-Adamantyl) = C1C2CC3CC1CC(N*)(C2)C3; Cyclohexanecarbonyl = O=C(C1CCCCC1)*; Fmoc = O=C(OCC1c2ccccc2-c2ccccc21)*; Benzoyl(4-F) = O=C(c1ccc(F)cc1)*; Cbz = O=C(OCc1ccccc1)*; NHBn = c1ccc(CN*)cc1; NHCH2CH2OH = OCCN*; OtBu = CC(C)(C)O*; X3 = OC1CN(*)C1; OAll = C=CCO*; X1 = C#CCO*

Key:
HEK293 [1] = assay: Inhibition of full-length Photinus pyralis luciferase transfected in HEK293 cells at 25 uM incubated for 1 hrs by split-luciferase complementation assay; format: cell-based
Method in brief: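 HEK293 cells transfected with full-length Photinus pyralis luciferase, then treated 1 h with 25 μM compound (n = 4) or 0.5% DMSO (n = 32). Luminescence read after D-luciferin addition, as in the LCA, normalized to per-plate DMSO controls. One-way ANOVA with Dunnett's test.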

HEK293 [2] = assay: Cytotoxicity against HEK293 cells assessed as reduction in cell viability measured after 18 hrs by celltiter-blue assay; settings: human, hek293, 18 h
HEK293 [3] = assay: Modulation of recombinant human FGF141b (1 to 252 residues)-recombinant human Nav1.6 C-terminal tail (1763 to 1976 residues) protein-protein interaction expressed in HEK293 cells assessed as relative luminescence value at 50 uM measured at 2 mins interval for 20 mins by split-luciferase complementation assay relative to control; format: cell-based; settings: time min 2-20
Method in brief: (§1)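 Double-stable HEK293 line expressing CLuc-FGF14 and CD4-Nav1.6-C-tail-NLuc, kept on G418 and puromycin. Cells seeded for 24 h, then given compound for 1 h in serum-free, phenol red-free DMEM/F12 with a final 0.5% DMSO: 50 μM for screening, 0.25–100 μM over eight concentrations for dose-response; n = 4. D-luciferin added and read every 2 min for 20 min at 37 °C. Peak luminescence expressed as percent of per-plate DMSO mean (n = 32). IC50 from four-parameter nonlinear fit. At least 3 experiments.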

[4] = Modulation of recombinant human FGF141b (1 to 252 residues)-recombinant human Nav1.6 C-terminal tail (1763 to 1976 residues) protein-protein interaction expressed in HEK293 cells measured at 2 mins interval for 20 mins by split-luciferase complementation assay; format: cell-based; method in brief: as §1
HEK293 [5] = assay: Modulation of recombinant human FGF141b (1 to 252 residues)-recombinant human Nav1.6 C-terminal tail (1763 to 1976 residues) protein-protein interaction expressed in HEK293 cells measured at 2 mins interval for 20 mins by split-luciferase complementation assay relative to control; format: cell-based; settings: filed as modulator, time min 2-20; method in brief: as §1
[6] = target: T1, Sodium channel protein type 8 subunit alpha (Homo sapiens, UniProt Q9UQD0); assay: Binding affinity to human recombinant Nav1.6 C-terminal domain expressed in Escherichia coli BL21 assessed as dissociation rate constant by SPR analysis; settings: filed as modulator
Method in brief: (§2)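 Biacore T100 runs with FGF14 (17,896 RU) or Nav1.6 C-tail (6,800 RU) amine-coupled on CM5 at pH 5.5. Compounds at 0.195–200 μM in PBS, 0.005% Tween-20, 2% DMSO; 50 μL/min at 25 °C. 120 s association, 150 s dissociation, DMSO calibration, blank subtraction. Rates from a Langmuir 1:1 fit; KD averages the kinetic and steady-state values. At least duplicate experiments.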
Target sequence in this assay (Q9UQD0 whole entry, looked up, the tested form may be a part): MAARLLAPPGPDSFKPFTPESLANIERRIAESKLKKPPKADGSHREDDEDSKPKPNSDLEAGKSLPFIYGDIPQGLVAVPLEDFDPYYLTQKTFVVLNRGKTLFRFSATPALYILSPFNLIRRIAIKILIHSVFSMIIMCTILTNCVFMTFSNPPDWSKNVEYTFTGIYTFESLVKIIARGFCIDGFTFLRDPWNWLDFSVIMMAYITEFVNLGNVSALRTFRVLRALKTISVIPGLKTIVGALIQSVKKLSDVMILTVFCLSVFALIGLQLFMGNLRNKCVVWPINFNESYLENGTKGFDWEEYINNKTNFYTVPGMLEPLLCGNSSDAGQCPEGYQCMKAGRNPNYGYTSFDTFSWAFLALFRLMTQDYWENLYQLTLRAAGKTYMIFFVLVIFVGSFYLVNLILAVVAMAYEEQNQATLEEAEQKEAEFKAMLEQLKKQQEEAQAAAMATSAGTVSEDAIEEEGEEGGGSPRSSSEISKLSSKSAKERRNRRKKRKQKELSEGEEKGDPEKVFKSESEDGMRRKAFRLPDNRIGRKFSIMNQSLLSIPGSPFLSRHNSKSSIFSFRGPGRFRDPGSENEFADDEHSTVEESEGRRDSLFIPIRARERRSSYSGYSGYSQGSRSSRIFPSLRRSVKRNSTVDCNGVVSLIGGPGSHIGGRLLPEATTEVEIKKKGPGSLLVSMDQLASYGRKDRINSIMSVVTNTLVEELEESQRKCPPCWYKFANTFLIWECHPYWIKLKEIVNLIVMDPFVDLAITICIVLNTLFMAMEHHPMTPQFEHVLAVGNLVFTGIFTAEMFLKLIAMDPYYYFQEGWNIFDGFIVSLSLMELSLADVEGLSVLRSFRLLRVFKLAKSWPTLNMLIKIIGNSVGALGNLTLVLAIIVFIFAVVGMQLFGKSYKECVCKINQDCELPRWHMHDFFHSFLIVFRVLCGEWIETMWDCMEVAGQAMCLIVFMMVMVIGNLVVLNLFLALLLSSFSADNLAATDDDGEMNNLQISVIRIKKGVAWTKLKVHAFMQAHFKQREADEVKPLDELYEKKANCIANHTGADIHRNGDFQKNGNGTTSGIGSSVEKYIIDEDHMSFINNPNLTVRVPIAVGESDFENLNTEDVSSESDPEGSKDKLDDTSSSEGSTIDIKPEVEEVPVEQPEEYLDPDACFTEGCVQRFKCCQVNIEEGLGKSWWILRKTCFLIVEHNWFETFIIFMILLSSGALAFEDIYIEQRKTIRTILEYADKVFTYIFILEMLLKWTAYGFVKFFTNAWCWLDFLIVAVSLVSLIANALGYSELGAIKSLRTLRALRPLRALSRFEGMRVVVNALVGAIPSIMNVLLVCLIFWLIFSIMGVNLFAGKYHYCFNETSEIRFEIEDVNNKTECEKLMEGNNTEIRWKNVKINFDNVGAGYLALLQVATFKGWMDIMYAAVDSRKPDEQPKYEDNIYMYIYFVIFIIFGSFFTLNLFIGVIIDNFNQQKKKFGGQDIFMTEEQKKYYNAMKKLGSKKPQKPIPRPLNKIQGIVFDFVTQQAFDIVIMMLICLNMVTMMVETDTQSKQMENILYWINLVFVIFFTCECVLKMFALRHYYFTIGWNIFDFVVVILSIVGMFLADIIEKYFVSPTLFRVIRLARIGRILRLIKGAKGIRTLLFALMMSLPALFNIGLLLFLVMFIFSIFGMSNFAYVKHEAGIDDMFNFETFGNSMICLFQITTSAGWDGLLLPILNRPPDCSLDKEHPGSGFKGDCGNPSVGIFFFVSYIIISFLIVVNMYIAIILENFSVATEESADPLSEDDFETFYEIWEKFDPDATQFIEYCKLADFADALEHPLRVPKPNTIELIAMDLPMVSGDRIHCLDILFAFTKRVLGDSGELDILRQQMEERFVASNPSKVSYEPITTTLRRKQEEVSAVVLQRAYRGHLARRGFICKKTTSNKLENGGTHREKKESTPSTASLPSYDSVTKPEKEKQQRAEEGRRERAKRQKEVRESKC

[7] = target: T1, Sodium channel protein type 8 subunit alpha; assay: Binding affinity to human recombinant Nav1.6 C-terminal domain expressed in Escherichia coli BL21 assessed as association rate constant by SPR analysis; settings: filed as modulator; method in brief: as §2
Target sequence in this assay (Q9UQD0 whole entry, looked up, the tested form may be a part): as above

[8] = target: T2, Fibroblast growth factor 14 (Homo sapiens) (UniProt Q92915); assay: Binding affinity to human recombinant FGF14 expressed in Escherichia coli BL21 assessed as assessed as induction of protein denaturation by measuring change in melting temperature at 50 uM by fluorescent dye based thermal shift assay; settings: filed as modulator
T2 sequence (whole entry): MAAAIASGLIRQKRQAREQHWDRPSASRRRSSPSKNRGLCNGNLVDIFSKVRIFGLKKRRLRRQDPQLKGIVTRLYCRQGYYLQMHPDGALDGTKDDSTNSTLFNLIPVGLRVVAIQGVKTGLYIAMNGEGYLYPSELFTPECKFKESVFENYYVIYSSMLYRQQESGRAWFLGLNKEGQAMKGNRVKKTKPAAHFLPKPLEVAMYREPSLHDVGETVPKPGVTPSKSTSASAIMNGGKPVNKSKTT

[9] = target: T1, Sodium channel protein type 8 subunit alpha; assay: Binding affinity to human recombinant Nav1.6 C-terminal domain expressed in Escherichia coli BL21 assessed as dissociation constant by SPR analysis; method in brief: as §2
Target sequence in this assay (Q9UQD0 whole entry, the tested form may be a part): as the sequence (Q9UQD0 whole entry, looked up, the tested form may be a part) above

[10] = target: T1, Sodium channel protein type 8 subunit alpha; assay: Binding affinity to human recombinant Nav1.6 C-terminal domain expressed in Escherichia coli BL21 assessed as assessed as induction of protein denaturation by measuring change in melting temperature at 10 uM by fluorescent dye based thermal shift assay; settings: filed as modulator, dose 50.0 µM
Target sequence in this assay (Q9UQD0 whole entry, looked up, the tested form may be a part): as the sequence (Q9UQD0 whole entry, looked up, the tested form may be a part) above

[11] = target: T2, Fibroblast growth factor 14 (Homo sapiens); assay: Binding affinity to human recombinant FGF14 expressed in Escherichia coli BL21 assessed as association rate constant by SPR analysis; settings: filed as modulator; method in brief: as §2
[12] = target: T3, Fibroblast growth factor 14 (Homo sapiens, UniProt Q92915); assay: Binding affinity to human recombinant FGF14 expressed in Escherichia coli BL21 assessed as dissociation constant by SPR analysis; method in brief: as §2
T3 sequence (Q92915 whole entry): T2 sequence (whole entry)

CC(C)C[C@H](NC(=O)[C@@H]1CCCN1C(=O)c1ccc(F)cc1)C(=O)N[C@@H](CCC(=O)OC(C)(C)C)C(=O)N[C@H](C(N)=O)C(C)C ({Benzoyl(4-F)}-PLE(OtBu)V-NH2)
inhibition (HEK293 [1]): inactive | Activity (HEK293 [2]): Non-Toxic

CC(C)C[C@H](NC(=O)[C@@H]1CCCN1C(=O)OCc1ccccc1)C(=O)N[C@@H](CCC(=O)OC(C)(C)C)C(=O)N[C@H](C(=O)NC12CC3CC(CC(C3)C1)C2)C(C)C (Cbz-PLE(OtBu)V-{NH(1-Adamantyl)})
Activity (HEK293 [3]): 81.5%

COC(=O)[C@@H](NC(=O)[C@H](CCC(=O)OC(C)(C)C)NC(=O)[C@H](CC(C)C)NC(=O)[C@@H]1CCCN1C(=O)OCC1c2ccccc2-c2ccccc21)C(C)C (Fmoc-PLE(OtBu)V-OMe)
Activity (HEK293 [3]): 76.9%

CC(C)C[C@H](NC(=O)[C@@H]1CCCN1C(=O)C1CCCCC1)C(=O)N[C@@H](CCC(=O)OC(C)(C)C)C(=O)N[C@H](C(N)=O)C(C)C (Cyclohexanecarbonyl-PLE(OtBu)V-NH2)
Activity (HEK293 [3]): 104%

COC(=O)[C@@H](NC(=O)[C@H](CCC(=O)OC(C)(C)C)NC(=O)[C@H](CC(C)C)NC(=O)[C@@H]1CCCN1C(=O)OCc1ccccc1)C(C)C (Cbz-PLE(OtBu)V-OMe)
IC50 [4]: 22.4 µM | Efficacy (HEK293 [5]): 93.3% | inhibition (HEK293 [1]): inactive | Activity (HEK293 [2]): Non-Toxic | Activity (HEK293 [3]; filed as modulator): 39.8%

CC(=O)N1CCC[C@H]1C(=O)N[C@@H](CC(C)C)C(=O)N[C@@H](CCC(=O)O)C(=O)N[C@H](C(N)=O)C(C)C (Ac-PLEV-NH2)
Activity (HEK293 [3]): 79.4%

CC(C)C[C@H](NC(=O)[C@@H]1CCCN1C(=O)OCc1ccccc1)C(=O)N[C@@H](CCC(=O)OC(C)(C)C)C(=O)N[C@H](C(=O)NCc1ccccc1)C(C)C (Cbz-PLE(OtBu)V-NHBn)
inhibition (HEK293 [1]): inactive | Activity (HEK293 [2]): Non-Toxic | Activity (HEK293 [3]): 134%

CC(C)C[C@H](NC(=O)[C@@H]1CCCN1C(=O)OCc1ccccc1)C(=O)N[C@@H](CCC(=O)OC(C)(C)C)C(=O)N[C@H](C(=O)N1CC(O)C1)C(C)C (Cbz-PLE(OtBu)V-X3)
Activity (HEK293 [3]): 112%

CC(C)C[C@H](NC(=O)[C@@H]1CCCN1C(=O)OCc1ccccc1)C(=O)N[C@@H](CCC(=O)OC(C)(C)C)C(=O)N[C@H](C(=O)NCCO)C(C)C (Cbz-PLE(OtBu)V-NHCH2CH2OH)
Activity (HEK293 [3]): 118%

CNC(=O)[C@@H](NC(=O)[C@H](CCC(=O)OC(C)(C)C)NC(=O)[C@H](CC(C)C)NC(=O)[C@@H]1CCCN1C(=O)OCc1ccccc1)C(C)C (Cbz-PLE(OtBu)V-NHMe)
Activity (HEK293 [3]): 103%

C=CCOC(=O)[C@@H](NC(=O)[C@H](CCC(=O)OC(C)(C)C)NC(=O)[C@H](CC(C)C)NC(=O)[C@@H]1CCCN1C(=O)OCc1ccccc1)C(C)C (Cbz-PLE(OtBu)V-OAll)
IC50 [4]: 15.4 µM | K [6]: 4.49 10^-3/s | Efficacy (HEK293 [5]): 90.7% | K [7]: 2.57 10^5/M/s | ΔTm [8]: 0.67 °C | inhibition (HEK293 [1]): inactive | Activity (HEK293 [2]): Non-Toxic | Kd [9]: > 200 µM | Activity (HEK293 [3]; filed as modulator): 11.9% | ΔTm [10]: -0.87 °C

CC(C)C[C@H](NC(=O)[C@@H]1CCCN1)C(=O)N[C@@H](CCC(=O)OC(C)(C)C)C(=O)N[C@H](C(N)=O)C(C)C (H-PLE(OtBu)V-NH2)
Activity (HEK293 [3]): 114%

C#CCOC(=O)[C@@H](NC(=O)[C@H](CCC(=O)OC(C)(C)C)NC(=O)[C@H](CC(C)C)NC(=O)[C@@H]1CCCN1C(=O)C12CC3CC(CC(C3)C1)C2)C(C)C (Adamantane1carbonyl-PLE(OtBu)V-X1)
IC50 [4]: 13.8 µM | K [6]: 1.45 10^-3/s | Efficacy (HEK293 [5]): 96.6% | K [7]: 1.26 10^5/M/s | ΔTm [8]: -1.85 °C | inhibition (HEK293 [1]): inactive | K [11]: 2.58 10^4/M/s | Activity (HEK293 [2]): Non-Toxic | Kd [9]: > 200 µM | Activity (HEK293 [3]; filed as modulator): 5.1% | Kd [12]: 14.7 µM | ΔTm [10]: -0.15 °C
